# Source: ChEMBL document CHEMBL3525979, “Combined contributions of impaired hepatic CYP2C11 and intestinal breast cancer resistance protein activities and expression to increased oral glibenclamide exposure in rats with streptozotocin-induced diabetes mellitus” (Drug Metab Dispos, 2012)
# Key:
# [1] = AUC (0 to infinity) in Sprague-Dawley rat model of streptozotocin-induced diabetes mellitus at 10 mg/kg, po by HPLC method; type: ADME, organism-based; design: time infinity, dose 10 mg/kg, route oral; settings: in vivo
# How it was run: (§1)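 Sprague-Dawley rats: diabetes induced by STZ 65 mg/kg i.p. in citrate buffer pH 4.5 (fasting glucose >11.1 mM at day 7). Insulin group received protamine zinc insulin 5 U/kg s.c. twice daily for 4 weeks. On day 35, overnight-fasted rats got GLB 10 mg/kg orally in 0.5% CMC-Na. Plasma GLB measured by HPLC with fluorescence detection (ex 308/em 360 nm). Non-compartmental analysis; n=6-7.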
# [2] = AUC (0 to infinity) in normal Sprague-Dawley rat at 10 mg/kg, po by HPLC method; type: ADME, organism-based; design: time infinity, dose 10 mg/kg, route oral; settings: plasma; how it was run: as §1
# [3] = AUC (0 to t) in insulin treated Sprague-Dawley rat model of streptozotocin-induced diabetes mellitus at 10 mg/kg, po by HPLC method; type: ADME, organism-based; design: dose 10 mg/kg, route oral; settings: in vivo; how it was run: as §1
# [4] = tested on: Liver microsome; experiment: Drug metabolism in normal Sprague-Dawley rat liver microsomes assessed as compound level at 4 uM after 60 mins (reference value: 2.06 +/- 0.12 ug/ml); type: ADME; settings: 1 h
# [5] = Half life in insulin treated streptozotocin-induced diabetes mellitus Sprague-Dawley rat liver microsomes at 4 uM after 60 mins; type: ADME
# How it was run: (§2)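 Liver microsomes (0.5 mg/mL protein) from control, STZ-diabetic or insulin-treated diabetic rats, 0.01 M phosphate buffer pH 7.4, 4 μM GLB (methanol <1%); 5 min preincubation at 37 °C, started with NADPH regenerating system. Stopped with 1 M HCl at 0, 5, 15, 30, 45, 60 min. GLB depletion measured by HPLC-fluorescence. AUC by linear trapezoid; Clapp = initial dose/AUC0-t; t1/2 = 0.693/terminal slope. Triplicate incubations; 4-5 rats.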
# [6] = Drug excretion in bile of insulin treated Sprague-Dawley rat model of streptozotocin-induced diabetes mellitus at 10 mg/kg, po by HPLC method; type: ADME, organism-based; design: dose 10 mg/kg, route oral; settings: read-out: Drug excretion
# How it was run: (§3)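 STZ-diabetic (65 mg/kg i.p.), insulin-treated or control rats were dosed with GLB 10 mg/kg orally on day 35 after overnight fast. Urine and feces were collected in metabolic cages at 6-h intervals to 36 h. For bile, the common bile duct was cannulated under pentobarbital and bile collected to 12 h. GLB measured by HPLC-fluorescence and expressed as % of dose.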
# [7] = Drug excretion in bile of Sprague-Dawley rat model of streptozotocin-induced diabetes mellitus at 10 mg/kg, po by HPLC method; type: ADME, organism-based; design: dose 10 mg/kg, route oral; settings: read-out: Drug excretion; how it was run: as §3
# [8] = Cmax in insulin treated Sprague-Dawley rat model of streptozotocin-induced diabetes mellitus at 10 mg/kg, po by HPLC method; type: ADME, organism-based; design: dose 10 mg/kg, route oral; settings: in vivo; how it was run: as §1
# [9] = Half life in streptozotocin-induced diabetes mellitus Sprague-Dawley rat liver microsomes at 4 uM after 60 mins; type: ADME; how it was run: as §2
# [10] = Drug excretion in normal Sprague-Dawley rat bile at 10 mg/kg, po by HPLC method; type: ADME, organism-based; design: dose 10 mg/kg, route oral; settings: read-out: Drug excretion; how it was run: as §3
# [11] = Cmax in Sprague-Dawley rat model of streptozotocin-induced diabetes mellitus at 10 mg/kg, po by HPLC method; type: ADME, organism-based; design: dose 10 mg/kg, route oral; settings: in vivo; how it was run: as §1
# [12] = Drug excretion in feces of insulin treated Sprague-Dawley rat model of streptozotocin-induced diabetes mellitus at 10 mg/kg, po by HPLC method; type: ADME, organism-based; design: dose 10 mg/kg, route oral; settings: faeces, read-out: Drug excretion; how it was run: as §3
# [13] = Cmax in normal Sprague-Dawley rat at 10 mg/kg, po by HPLC method; type: ADME, organism-based; design: dose 10 mg/kg, route oral; settings: in vivo; how it was run: as §1
# [14] = AUC (0 to infinity) in insulin treated Sprague-Dawley rat model of streptozotocin-induced diabetes mellitus at 10 mg/kg, po by HPLC method; type: ADME, organism-based; design: dose 10 mg/kg, route oral, time infinity; settings: in vivo; how it was run: as §1
# [15] = Terminal elimination half life in normal Sprague-Dawley rat at 10 mg/kg, po by HPLC method; type: ADME, organism-based; design: dose 10 mg/kg, route oral; settings: in vivo, read-out: beta t1/2 (converted)
# How it was run: (§4)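 Rats given STZ 65 mg/kg i.p. in citrate buffer pH 4.5 (controls got buffer); diabetic if fasting glucose >11.1 mM at day 7; insulin group got protamine zinc insulin 5 U/kg s.c. twice daily for 4 weeks. On day 35, overnight-fasted rats dosed orally with 10 mg/kg in 0.5% CMC-Na; plasma by ethyl acetate extraction, HPLC fluorescence (ex 308/em 360 nm); non-compartmental analysis; n=6-7, mean ± S.D.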
# [16] = Oral clearance in insulin treated Sprague-Dawley rat model of streptozotocin-induced diabetes mellitus at 10 mg/kg, po by HPLC method; type: ADME, organism-based; design: dose 10 mg/kg, route oral; settings: in vivo; how it was run: as §4
# [17] = Drug excretion in normal Sprague-Dawley rat urine at 10 mg/kg, po by HPLC method; type: ADME, organism-based; design: dose 10 mg/kg, route oral; settings: read-out: Drug excretion; how it was run: as §3
# [18] = tested on: Liver microsome; experiment: Apparent hepatic clearance in streptozotocin-induced diabetes mellitus Sprague-Dawley rat liver microsomes assessed per mg protein at 4 uM after 60 mins; type: ADME; settings: 1 h; how it was run: as §2
# [19] = Tmax in normal Sprague-Dawley rat at 10 mg/kg, po by HPLC method; type: ADME, organism-based; design: dose 10 mg/kg, route oral; settings: in vivo; how it was run: as §4
# [20] = tested on: Jejunum; experiment: Drug absorption in streptozotocin-induced diabetes mellitus Sprague-Dawley rat jejunum at 10 ug/ml after 120 mins of in situ single-pass perfusion relative to normal rat; type: ADME, tissue-based; settings: in vivo, 2 h
# How it was run: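 In situ single-pass jejunal perfusion in anaesthetized control and STZ-diabetic rats. The segment was preperfused with 0.9% saline at 0.2 mL/min, 37 °C, for 20 min, then perfused with K-H buffer containing GLB 10 μg/mL. Effluent was collected at 15-min intervals after a 30-min steady state. Cumulative absorption was calculated from GLB loss (HPLC); n=5.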
# [21] = Terminal elimination half life in Sprague-Dawley rat model of streptozotocin-induced diabetes mellitus at 10 mg/kg, po by HPLC method; type: ADME, organism-based; design: dose 10 mg/kg, route oral; settings: in vivo, read-out: beta t1/2 (converted); how it was run: as §4
# [22] = tested on: Liver microsome; experiment: Drug metabolism in insulin treated streptozotocin-induced diabetes mellitus Sprague-Dawley rat liver microsomes assessed as compound level at 4 uM after 60 mins (reference value: 2.06 +/- 0.27 ug/ml); type: ADME; settings: 1 h
# [23] = AUC (0 to 60 mins) in streptozotocin-induced diabetes mellitus Sprague-Dawley rat liver microsomes at 4 uM after 60 mins; type: ADME; design: dose 4 uM, time < 1 hr; how it was run: as §2
# [24] = Drug excretion in feces of Sprague-Dawley rat model of streptozotocin-induced diabetes mellitus at 10 mg/kg, po by HPLC method; type: ADME, organism-based; design: dose 10 mg/kg, route oral; settings: faeces, read-out: Drug excretion; how it was run: as §3
# [25] = Mean residence time in Sprague-Dawley rat model of streptozotocin-induced diabetes mellitus at 10 mg/kg, po by HPLC method; type: ADME, organism-based; design: dose 10 mg/kg, route oral; settings: in vivo; how it was run: as §1
smiles,measurement,setting,value
COc1ccc(Cl)cc1C(=O)NCCc1ccc(S(=O)(=O)NC(=O)NC2CCCCC2)cc1 [GLYBURIDE],AUC(0-inf),[1],15200 ng·h/mL
same,AUC(0-inf),[2],2610 ng·h/mL
same,AUC(0-t),[3],2380 ng·h/mL
same,Drug uptake,[4],0.07 µg/mL
same,half-life at 4 µM,[5],0.211 h
same,dose excreted,[6],0.018%
same,dose excreted,[7],0.097%
same,Cmax,[8],250 ng/mL
same,half-life at 4 µM,[9],0.526 h
same,dose excreted,[10],0.01%
same,Cmax,[11],1250 ng/mL
same,dose excreted,[12],50%
same,Cmax,[13],350 ng/mL
same,AUC(0-inf),[14],3000 ng·h/mL
same,half-life,[15],4.55 h
same,CL/F,[16],66.3 mL/min/kg
same,dose excreted,[17],0.0042%
same,CLH(app),[18],52 µL/min/mg
same,Tmax,[19],1.5 h
same,Drug absorption,[20],42%
same,half-life,[21],5.11 h
same,Drug uptake,[22],0.09 µg/mL
same,"AUC(0-t) at 1 h, 4 µM",[23],916 ng·h/mL
same,dose excreted,[24],40%
same,MRT,[25],9.28 h
